# Results collected from several papers.
# Each line is one published result; the experiments were not run side by side.
# Target: Protein kinase C epsilon type (PRKCE, Homo sapiens, UniProt Q02156)
# One construct used (Q02156 1-737): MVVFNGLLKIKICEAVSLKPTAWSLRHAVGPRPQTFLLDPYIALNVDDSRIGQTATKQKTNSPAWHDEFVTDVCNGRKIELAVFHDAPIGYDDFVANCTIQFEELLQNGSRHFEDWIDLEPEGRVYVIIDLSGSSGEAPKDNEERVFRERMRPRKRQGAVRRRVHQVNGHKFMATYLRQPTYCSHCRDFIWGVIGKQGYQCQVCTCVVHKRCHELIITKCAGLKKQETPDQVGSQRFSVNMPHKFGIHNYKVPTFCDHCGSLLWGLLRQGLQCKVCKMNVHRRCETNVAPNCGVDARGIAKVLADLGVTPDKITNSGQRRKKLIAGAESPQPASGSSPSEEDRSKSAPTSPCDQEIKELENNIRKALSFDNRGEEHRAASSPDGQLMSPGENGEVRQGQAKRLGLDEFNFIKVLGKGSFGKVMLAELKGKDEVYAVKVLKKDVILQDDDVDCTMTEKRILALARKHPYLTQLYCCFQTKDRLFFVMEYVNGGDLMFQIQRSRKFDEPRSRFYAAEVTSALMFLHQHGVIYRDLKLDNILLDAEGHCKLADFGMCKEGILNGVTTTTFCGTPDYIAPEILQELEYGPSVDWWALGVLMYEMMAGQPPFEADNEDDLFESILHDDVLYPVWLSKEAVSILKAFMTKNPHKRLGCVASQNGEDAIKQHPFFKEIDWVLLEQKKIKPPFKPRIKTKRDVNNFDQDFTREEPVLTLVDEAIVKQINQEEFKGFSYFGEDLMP
SMILES,assay,setting,quantity,result
CNC(=O)Nc1ccc2c(c1)CC[C@@]21OC(=O)N(CC(=O)N(Cc2ccc(F)cc2)[C@@H](C)C(F)(F)F)C1=O,"cell-free assay, competition with immobilised ligand",1 µM,remaining binding,22%
CCCOc1ccc(OC)c(F)c1C(=O)c1ccc(C(=O)N[C@@H]2CNC[C@H]2NC(=O)c2ccc3[nH]ncc3c2)cc1,"enzyme activity, inhibitor",10 µM,remaining activity,67%
CC(C)(O)[C@H]1CC[C@H](Nc2ccc3ncc(-c4cccc(C(F)(F)F)c4)n3n2)CC1,"enzyme activity, inhibitor",1 µM,remaining activity,60.1%
O=C(Nc1cnn(-c2csc(C(=O)NC3COC3)c2)c1)Nc1c(F)cccc1Cl,"enzyme activity, inhibitor",5 µM,remaining activity,94.2%
CN(C)CC#Cc1ccc(OCCCc2sc(N3CCc4cccc(C(=O)Nc5nc6ccccc6s5)c4C3)nc2C(=O)O)c(F)c1,"cell-free assay, competition with immobilised ligand",1 µM,remaining binding,100%
CNC(=O)c1cc(Oc2ccc(NC(=O)Nc3ccc(Cl)c(C(F)(F)F)c3)cc2)ccn1,cell-free assay,0.5 µM,remaining signal,96.4%
COc1cc2ncnc(Nc3ccc(Oc4ccccc4)cc3C)c2cc1OC,"enzyme activity, inhibitor",1 µM,inhibition,0%
Cc1ccc(C(=O)NCc2ccsc2)cc1C#Cc1cn(C(C)C)c2ncnc(N)c12,"enzyme activity, inhibitor",1 µM,activity vs control,104%
Nc1c(C(=O)NCc2ccc(C(=O)NCCCC3CCCCC3)cc2)cnn1-c1ccccc1,"cell-free assay, competition with immobilised ligand",0.1 µM,remaining binding,100%
COc1cc(Cl)c(C(=O)N[C@@H](CN[C@H]2CC[C@@H](N)CC2)Cc2ccc(C#N)cc2)cc1-c1ccc(CN[C@H](C)c2ccc(C)cc2)o1,"enzyme activity, inhibitor",1 µM,remaining activity,85%
Nc1cnc(N2CCc3cc(S(=O)(=O)Nc4c(F)cc(Cl)cc4F)cc(N4CCCC4=O)c32)nc1,"cell-free assay, competition with immobilised ligand",1 µM,remaining binding,100%
CCN(CC)CCNC(=O)c1c(C)[nH]c(/C=C2\C(=O)Nc3ccc(F)cc32)c1C,"enzyme activity, inhibitor",10 µM,inhibition,21%
CCN(CC)c1ccc(C2=NNC(=O)CC2C)cc1[N+](=O)[O-] (centres unmarked),"enzyme activity, inhibitor",10 µM,remaining activity,95%
CNCc1ccccc1-c1csc([C@H](C)Nc2nc(C)nc3cc(OC)c(OC)cc23)c1,"cell-free assay, competition with immobilised ligand",1 µM,remaining binding,78%
Cn1cncc1C1=CN(c2ncnc3[nH]cnc23)CCS1,"enzyme activity, inhibitor, radiometric",2 µM,inhibition,92.7%
O=C1NC(=O)c2cc(Nc3ccc(F)cc3)c(Nc3ccc(F)cc3)cc21,cell-free assay,0.5 µM,remaining signal,97.8%
O=C(CSc1nc2nccnc2c(=O)n1CCc1ccccc1)Nc1nccs1,"enzyme activity, inhibitor",10 µM,inhibition,-23%
